Published values collected from several papers.
Each line is one published result; the experiments were not run side by side.
Target: Tyrosine-protein kinase FRK (FRK, Homo sapiens, UniProt P42685)

Cc1ccc(Nc2nccc(N(C)c3ccc4c(C)n(C)nc4c3)n2)cc1S(N)(=O)=O — remaining signal (cell-free assay; 0.5 µM): 58.1%
O=C(Nc1cnn(-c2csc(C(=O)NC3COC3)c2)c1)Nc1c(F)cccc1Cl — remaining activity (enzyme activity; inhibitor; 5 µM): 95.6%
CC/C(=N\NC(=O)NCc1cccc(O)c1)c1ccc(O)c(C)c1O — inhibition (enzyme activity; inhibitor; 0.1 µM): 0.5%
CC(C)(O)[C@H]1CC[C@H](Nc2ccc3ncc(-c4cccc(C(F)(F)F)c4)n3n2)CC1 — remaining activity (enzyme activity; inhibitor; 1 µM): 57.7%
O=C1Nc2ccc(Cl)cc2C1=Cc1cc(Cl)c(O)c(Cl)c1 — remaining signal (cell-free assay; 0.5 µM): 70.3%
CC(C)(C)c1nc(-c2cccc(NS(=O)(=O)c3c(F)cccc3F)c2F)c(-c2ccnc(N)n2)s1 — remaining activity (enzyme activity; inhibitor; radiometric; 1 µM): 111%
C[C@H](NC(=O)c1cnc2n1[C@](C)(Cc1ccc(C#N)cc1)C(=O)N2c1cc(Cl)c(F)c(Cl)c1)C(=O)NC1(c2ccccn2)CC1 — remaining binding (cell-free assay; competition with immobilised ligand; 1 µM): 68%
COc1cc2ncnc(Nc3ccc(Oc4ccccc4)cc3C)c2cc1OC — inhibition (enzyme activity; inhibitor; 1 µM): 63%
COc1cc(-c2cn(C3CCc4c(F)cccc4N(CC(F)(F)F)C3=O)nn2)ccc1-n1cnc(C)c1 (stereo not shown) — remaining binding (cell-free assay; competition with immobilised ligand; 1 µM): 100%
c1nc2c(Nc3ccc4c(c3)OCCO4)nc(Nc3ccc4c(c3)OCCO4)nc2[nH]1 — activity vs control (enzyme activity; inhibitor; 10 µM): 22%
C[C@@H]1CN(c2cc(-c3n[nH]c4ccc(OC5(C)CC5)cc34)ncn2)C[C@H](C)O1 — remaining binding (cell-free assay; competition with immobilised ligand; 0.1 µM): 100%
O=C(Nc1cnn(-c2csc(C(=O)NC3COC3)c2)c1)Nc1ccccc1Cl — remaining activity (enzyme activity; inhibitor; 5 µM): 97.4%
CC1=C(C#N)[C@@H](c2ccc3[nH]nc(C)c3c2)C(C#N)=C(c2ccc(Cl)cc2)N1 — remaining binding (cell-free assay; competition with immobilised ligand; 1 µM): 100%
Cc1cc(NC(=O)c2cccc3cc(-c4cccc5[nH]nc(N)c45)ccc23)ccc1F — activity vs control (enzyme activity; inhibitor; 0.1 µM): 67%
CCN(CC)CCNC(=O)c1c(C)[nH]c(/C=C2\C(=O)Nc3ccc(F)cc32)c1C — inhibition (enzyme activity; inhibitor; 10 µM): 93%
Cc1nc(N2CC[C@@H](O)C2)ncc1-c1cc(C(F)(F)F)cc2[nH]ncc12 — remaining binding (cell-free assay; competition with immobilised ligand; 1 µM): 98%
Cc1ccc(C(=O)NCc2ccsc2)cc1C#Cc1cn(C(C)C)c2ncnc(N)c12 — activity vs control (enzyme activity; inhibitor; 1 µM): 2%
CCCOc1ccc([C@@H]2[C@@H](C(=O)O)[C@H](c3ccc4c(c3)OCO4)CN2CC(=O)Nc2c(CC)cccc2CC)cc1 — remaining binding (cell-free assay; competition with immobilised ligand; 1 µM): 89%
CCN(CC)CCNC(=O)c1c(C)[nH]c(/C=C2\C(=O)Nc3ccc(Cl)cc32)c1C — remaining activity (enzyme activity; inhibitor; 0.5 µM): 59.3%
Cc1ccc(C(=O)Nc2ccc(CN3CCN(C)CC3)c(C(F)(F)F)c2)cc1C#Cc1cnc2cccnn12 — remaining activity (enzyme activity; inhibitor; 23.5 nM): 16%
N#CCCc1ccc2c(c1)-c1[nH]c3ccc([N+](=O)[O-])cc3c1CC(=O)N2 — remaining signal (cell-free assay; 0.5 µM): 92.7%
CN([C@@H]1CCc2c(CC(=O)O)c3cc(S(C)(=O)=O)ccc3n2C1)S(=O)(=O)c1ccc(F)cc1 — remaining binding (cell-free assay; competition with immobilised ligand; 1 µM): 100%
